Data from article PMC8178204 (Cancer research, 2021).

Assays:
LC3, p62, LAMP2 = test: Immunoblot time course of autophagy-degraded proteins in SW480 cells; format: cell-based, human; details: for p62 accumulation, p38MAPK inhibitor alone: SW480, 1 or 3 days
SW480 cells = test: Cell survival, dead cells and proliferation of SW480 cells; format: cell-based, human; details: SW480, 0.125 μM WX8 and/or 5 μM SB202190
[1] = tested on: SW480 colon adenocarcinoma xenografts; test: SW480 xenograft in nude mice; details: for reduction of tumor growth: 20 mg/kg WX8 and/or 12.5 mg/kg SB202190, day 22; for Ki-67 positive tumor cells: tumor sections
[2] = tested on: 8 normal fibroblast cell lines; test: Cell survival after 3 days, viable cell count with FACS; format: cell-based, human; details: read-out: median IC50 (concentration that cause 50% reduction in cell survival), 3 days of treatment
12 cancer lines = test: as above; format: cell-based, human; details: read-out: median IC50 (concentration that cause 50% reduction in cell survival), 3 days of treatment
LC3, p62 = format: cell-based, human; details: 0.5 μM WX8, all four cell lines
MCF10A cells = test: Cell survival of MCF10A cells after p38MAPK siRNA depletion; format: cell-based, human; details: 0.5 μM WX8, 3 days
[3] = tested on: HCT116 and A375 (sensitive), WI38 and Hs27 (resistant) cell lines; test: Cell survival, sensitive versus resistant cell lines; format: cell-based, human
Cathepsin D = Cathepsin D maturation in SW480 cells; format: cell-based, human; details: SW480, 0.125 μM WX8 with or without 5 μM SB202190
Summary of the method: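 SW480 cells were cultured for the indicated times with 0.125 μM WX8, 5 μM SB202190, or both, each diluted 1:1,000 from DMSO stocks, with DMSO as vehicle. Cells were trypsinized and pooled with unattached cells, then lysed in SDS sample buffer. Precursor and mature Cathepsin D were immunoblotted (nitrocellulose, peroxidase secondary, chemiluminescence) and quantified by densitometry of low-exposure images.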

[4] = SW480, 0.125 μM WX8 and/or 5 μM SB202190
[5] = 20 mg/kg WX8 and/or 12.5 mg/kg SB202190

Structure (SMILES)	p62 accumulation, p38MAPK inhibitor alone (LC3, p62, LAMP2)	effect on proliferation (cell divisions per day) over time (SW480 cells)	LAMP2 level increase (LC3, p62, LAMP2; [4])	p62 level increase (LC3, p62, LAMP2; [4])	total LC3 protein accumulation above initial levels (LC3, p62, LAMP2; [4]) [fold]	adverse effects (mouse behavior, body weight) ([1]; daily intraperitoneal, 20 mg/kg WX8 and/or 12.5 mg/kg SB202190)	reduction of tumor growth ([1]; daily intraperitoneal) [%]	Ki-67 positive tumor cells [1, 5]	IC50 [2] [nM]	time course of LC3 and p62 protein levels (LC3, p62, LAMP2; [4])	IC50 (12 cancer lines) [nM]	Total LC3 and the LC3-II/I ratio (LC3, p62)	p62 level (LC3, p62)	reduction of cell survival (MCF10A cells; control siRNA-transfected cells) [%]	reduction of cell survival (MCF10A cells; highest levels of p38MAPK depletion) [%]	difference in sensitivity to WX8 between sensitive and resistant cell lines [3]	day at which active Cathepsin D reappeared (Cathepsin D) [days]
CC(C)(C)Cn1c(N)nc2ccc(-c3[nH]c(C(C)(C)C)nc3-c3ccc(F)cc3)nc21 [LY2228820]	caused accumulation of p62																
Oc1ccc(-c2nc(-c3ccncc3)c(-c3ccc(F)cc3)[nH]2)cc1 [SB202190]	caused accumulation of p62	reduced proliferation for up to two days	about 3 fold	about 3 fold	2	No adverse effects were apparent	28	about 75%									
C(=N\Nc1nc(Nc2ccccc2)nc(N2CCOCC2)n1)/c1c[nH]c2ccccc12 [WX8]		reduced proliferation for up to two days	about 3 fold	about 3 fold	5		22	about 75%	2700	peaked on day 2	200	increased	p62 accumulation	20	65	approximately 16 fold	3
